Here are results for 26 compounds from article PMC10438863 (Journal of Enzyme Inhibition and Medicinal Chemistry, 2023).

Structures are written as SMILES.

The test system of one experiment is K562 cell line. As to the kind of experiment: CCK-8 antiproliferative assay, K562. The note with it: for inhibition at 0.1 µM / inhibition at 1 µM / IC50: Homo sapiens, K562, 72 h; for inhibition at 0.1 µM / inhibition at 1 µM: read-out: Inhibition rate (%); for IC50: read-out: IC50 (µM) K562; for fold decrease in antiproliferative activities of K562 cell lines: relative to 12d. The class given is cell-based. Summed up:
(§1)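 Cells were grown in RPMI-1640 with 10% FBS at 37 °C in 5% CO2. About 3.5 × 10^3 cells/well were seeded, grown 24 h, then given test compound at several concentrations for 72 h in triplicate wells. CCK-8 was added for 2–3 h and OD read at 450 nm to give inhibition rate or IC50. K562 screen: mean of ≥2 independent experiments. Five-line panel: mean ± SD of three.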

The subject of the next experiment is H22. As to the kind of experiment: CCK-8 antiproliferative assay, H22. It is filed as cell-based, mouse. The settings on record: Mus musculus, H22, 72 h, read-out: IC50 (µM) H22. Summed up:
as §1

For a further experiment, the system named is A549. As to the kind of experiment: CCK-8 antiproliferative assay, A549. The class given is cell-based. The note with it: Homo sapiens, A549, 72 h, read-out: IC50 (µM) A549. Summed up:
as §1

A further experiment relates to Hela. As to the kind of experiment: CCK-8 antiproliferative assay, Hela. The class given is cell-based. The settings on record: Homo sapiens, HeLa, 72 h, read-out: IC50 (µM) Hela. The method in brief: as §1
The next experiment has as its system normal cell line HFL-1. Nature of the experiment: CCK-8 assay, normal cell line HFL-1. The class given is cell-based. The settings on record: Homo sapiens, HFL1, 72 h, read-out: IC50 (µM) HFL-1. The method in brief: as §1

As to `COc1ccc(CC2Cc3cc(OC)c(OC)c(OC)c3C2)cc1` (centres unmarked) [Compound 12a, 4,5,6-trimethoxy-2–(4-methoxybenzyl)-2,3-dihydro-1H-indene], in the experiment on K562 cell line, the inhibition at 0.1 µM was 5.71% and the inhibition at 1 µM amounted to 72.4%.
Taken in the same sequence, the figures for `COc1ccc(CC2Cc3cc(OC)c(OC)c(OC)c3C2)cc1OC` (centres unmarked) [Compound 12b, 2–(3,4-dimethoxybenzyl)-4,5,6-trimethoxy-2,3-dihydro-1H-indene] were 5.8% and 15.2%.
For `COc1cc(CC2Cc3cc(OC)c(OC)c(OC)c3C2)cc(OC)c1OC` (centres unmarked) [Compound 12c, 4,5,6-trimethoxy-2–(3,4,5-trimethoxybenzyl)-2,3-dihydro-1H-indene], in that order: 6.96% and 9.48%.
Take `COc1ccc(CC2Cc3cc(OC)c(OC)c(OC)c3C2)cc1F` (centres unmarked) [Compound 12e, 2–(3-fluoro-4-methoxybenzyl)-4,5,6-trimethoxy-2,3-dihydro-1H-indene]: in the experiment on K562 cell line, the inhibition at 0.1 µM was 10.2% and the inhibition at 1 µM is 67%.
Taken in the same sequence, the figures for `COc1cc2c(c(OC)c1OC)CC(Cc1ccc(C)c(F)c1)C2` (centres unmarked) [Compound 12f, 2–(3-fluoro-4-methylbenzyl)-4,5,6-trimethoxy-2,3-dihydro-1H-indene] were 6.65% and 72%.
For `COc1cc2c(c(OC)c1OC)CC(Cc1ccc(F)c(F)c1)C2` (centres unmarked) [Compound 12g, 2–(3,4-difluorobenzyl)-4,5,6-trimethoxy-2,3-dihydro-1H-indene], in that order: 4.71% and 7.74%.
Taken in the same sequence, the figures for `COc1cc2c(c(OC)c1OC)CC(Cc1ccc(N)c(C)c1)C2` (centres unmarked) [Compound 12h, 2-methyl-4-((4,5,6-trimethoxy-2,3-dihydro-1H-inden-2-yl)methyl)aniline] were 2.25% and 79.8%.
Take `COc1cc2c(c(OC)c1OC)CC(Cc1ccc(C)c(C)c1)C2` (centres unmarked) [Compound 12i, 2–(3,4-dimethylbenzyl)-4,5,6-trimethoxy-2,3-dihydro-1H-indene]: in the experiment with K562 cell line, the inhibition at 0.1 µM turned out to be 3% and the inhibition at 1 µM is 66%.
For `COc1ccc(CC2Cc3cc(OC)c(OC)c(OC)c3C2)cc1N` (centres unmarked) [Compound 12j, 2-methoxy-5-((4,5,6-trimethoxy-2,3-dihydro-1H-inden-2-yl)methyl)aniline], the IC50 was 0.068 ± 0.006 µM in the experiment on K562 cell line; 0.093 ± 0.005 µM with H22; 0.212 ± 0.013 µM in the experiment with A549; 0.136 ± 0.011 µM in the experiment on Hela; 0.59 ± 0.062 µM in the experiment on normal cell line HFL-1. Further, the inhibition at 0.1 µM with K562 cell line turned out to be 68.7%. Further, the inhibition at 1 µM with K562 cell line was determined as 86.6%.
In the case of `COc1ccc(CC2Cc3cc(OC)c(OC)c(OC)c3C2)cn1` (centres unmarked) [Compound 12k, 2-methoxy-5-((4,5,6-trimethoxy-2,3-dihydro-1H-inden-2-yl)methyl)pyridine], in the experiment on K562 cell line, the inhibition at 0.1 µM was determined as 4.12% and the inhibition at 1 µM stood at 13.9%.
Turning to `COc1cc2c(c(OC)c1OC)CC(Cc1ccccc1)C2` (centres unmarked) [Compound 12l, 2-benzyl-4,5,6-trimethoxy-2,3-dihydro-1H-indene], in the experiment on K562 cell line, the inhibition at 0.1 µM came to 1.03% and the inhibition at 1 µM was 7.29%.
For `COc1cc2c(c(OC)c1OC)CC(Cc1ccc(O)cc1)C2` (centres unmarked) [Compound 12m, 4-((4,5,6-trimethoxy-2,3-dihydro-1H-inden-2-yl)methyl)phenol], in that order: 2.9% and 16.4%.
Taken in the same sequence, the figures for `COc1cc2c(c(OC)c1OC)CC(Cc1ccc(N)cc1)C2` (centres unmarked) [Compound 12n, 4-((4,5,6-trimethoxy-2,3-dihydro-1H-inden-2-yl)methyl)aniline] were 5.81% and 78.8%.
Taken in the same sequence, the figures for `COc1cc2c(c(OC)c1OC)CC(Cc1ccc(N(C)C)cc1)C2` (centres unmarked) [Compound 12o, N,N-dimethyl-4-((4,5,6-trimethoxy-2,3-dihydro-1H-inden-2-yl)methyl)aniline] were 5.65% and 6.97%.
Consider `COc1cc2c(c(OC)c1OC)CC(Cc1ccc(C(F)(F)F)cc1)C2` (centres unmarked) [Compound 12p, 4,5,6-trimethoxy-2–(4-(trifluoromethyl)benzyl)-2,3-dihydro-1H-indene], for which, in the experiment on K562 cell line, the inhibition at 0.1 µM turned out to be 12.6% and the inhibition at 1 µM is 15.4%.
Take `COc1cc2c(c(OC)c1OC)CC(Cc1ccc3c(c1)CCO3)C2` (centres unmarked) [Compound 12q, 5-((4,5,6-trimethoxy-2,3-dihydro-1H-inden-2-yl)methyl)-2,3-dihydrobenzofuran]: the IC50 in the experiment on K562 cell line turned out to be 0.079 ± 0.009 µM; in the experiment on H22, 0.104 ± 0.004 µM; in the experiment on A549 it was 0.22 ± 0.015 µM; in the experiment with Hela, 0.183 ± 0.009 µM; in the experiment with normal cell line HFL-1 it was 0.398 ± 0.023 µM. Further, the inhibition at 0.1 µM in the experiment with K562 cell line was 83.6%. Moreover, the inhibition at 1 µM in the experiment on K562 cell line was found to be 91.9%.
For the compound `COc1cc2c(c(OC)c1OC)CC(Cc1cccc3[nH]ccc13)C2` (centres unmarked) [Compound 12s, 4-((4,5,6-trimethoxy-2,3-dihydro-1H-inden-2-yl)methyl)-1H-indole], in the experiment on K562 cell line, the inhibition at 0.1 µM came to 9.67% and the inhibition at 1 µM was 67.1%.
Consider `COc1cc2c(c(OC)c1OC)CC(Cc1ccc3[nH]ccc3c1)C2` (centres unmarked) [Compound 12t, 5-((4,5,6-trimethoxy-2,3-dihydro-1H-inden-2-yl)methyl)-1H-indole], for which the IC50 with K562 cell line is 0.176 ± 0.024 µM; in the experiment with H22, 0.254 ± 0.02 µM; with A549 it was 0.277 ± 0.029 µM; with Hela it was 0.284 ± 0.014 µM; in the experiment with normal cell line HFL-1, 0.552 ± 0.075 µM. In addition, the inhibition at 0.1 µM in the experiment with K562 cell line is 50.4%. Further, the inhibition at 1 µM in the experiment on K562 cell line is 88.6%.
With `COc1cc2c(c(OC)c1OC)CC(Cc1ccc3cc[nH]c3c1)C2` (centres unmarked) [Compound 12u, 6-((4,5,6-trimethoxy-2,3-dihydro-1H-inden-2-yl)methyl)-1H-indole], in the experiment with K562 cell line, the inhibition at 0.1 µM is 10.8% and the inhibition at 1 µM was found to be 83.9%.
Regarding `COc1cc2c(c(OC)c1OC)CC(Cc1cccc3c1ccn3C)C2` (centres unmarked) [Compound 12v, 1-methyl-4-((4,5,6-trimethoxy-2,3-dihydro-1H-inden-2-yl)methyl)-1H-indole], in the experiment with K562 cell line, the inhibition at 0.1 µM was 5.02% and the inhibition at 1 µM was 28.5%.
Taken in the same sequence, the figures for `COc1cc2c(c(OC)c1OC)CC(Cc1ccc3c(ccn3C)c1)C2` (centres unmarked) [Compound 12w, 1-methyl-5-((4,5,6-trimethoxy-2,3-dihydro-1H-inden-2-yl)methyl)-1H-indole] were 10% and 85.8%.
With `COc1cc2c(c(OC)c1OC)CC(Cc1ccc3ccn(C)c3c1)C2` (centres unmarked) [Compound 12x, 1-methyl-6-((4,5,6-trimethoxy-2,3-dihydro-1H-inden-2-yl)methyl)-1H-indole], in the experiment with K562 cell line, the inhibition at 0.1 µM came out at 12.5% and the inhibition at 1 µM turned out to be 74.9%.
For `COc1ccc(CC2Cc3cc(OC)c(OC)cc3C2)cc1O` [Compound 15a, 5-((5,6-dimethoxy-2,3-dihydro-1H-inden-2-yl)methyl)-2-methoxyphenol], the IC50 in the experiment on K562 cell line was determined as 0.192 ± 0.013 µM; in the experiment with H22, 0.307 ± 0.015 µM; with A549, 0.753 ± 0.04 µM; with Hela, 0.317 ± 0.027 µM; with normal cell line HFL-1, 5 ± 0.306 µM. In the experiment on K562 cell line, the inhibition at 0.1 µM stood at 45.6%. Moreover, in the experiment on K562 cell line, the inhibition at 1 µM was 81.5%. For the same compound, the “fold decrease in antiproliferative activities of K562 cell lines” value in the experiment with K562 cell line is listed as “about 7 fold”.
Regarding `COc1ccc(CC2Cc3cc(O)c(OC)cc3C2)cc1O` (centres unmarked) [Compound 15b, 2–(3-hydroxy-4-methoxybenzyl)-6-methoxy-2,3-dihydro-1H-inden-5-ol], the concentration for half-maximal inhibition (IC50) with K562 cell line stood at 0.425 ± 0.027 µM; with H22 it was 0.575 ± 0.041 µM; in the experiment on A549, 2.01 ± 0.117 µM; with Hela, 3.17 ± 0.108 µM; in the experiment with normal cell line HFL-1, 11.3 ± 1.4 µM. Also, the inhibition at 0.1 µM in the experiment on K562 cell line stood at 31.4%. The inhibition at 1 µM in the experiment with K562 cell line was found to be 89.2%. The “fold decrease in antiproliferative activities of K562 cell lines” value in the experiment with K562 cell line is reported as approximately 15 fold.
As for `COc1ccc(CC2Cc3c(cc(OC)c(OC)c3OC)O2)cc1O` (centres unmarked) [Compound 15c, 2-methoxy-5-((4,5,6-trimethoxy-2,3-dihydrobenzofuran-2-yl)methyl)phenol], the IC50 was 0.1 ± 0.007 µM in the experiment on K562 cell line; 0.114 ± 0.023 µM in the experiment with H22; 0.341 ± 0.064 µM in the experiment with A549; 0.309 ± 0.032 µM with Hela; 3.58 ± 0.548 µM in the experiment on normal cell line HFL-1. Moreover, in the experiment with K562 cell line, the inhibition at 0.1 µM came out at 52.1%. The inhibition at 1 µM in the experiment with K562 cell line came to 87.5%.
As for `COc1ccc(CC2Cc3cc(OC)c(OC)c(OC)c3C2=O)cc1O` (centres unmarked) [Compound 15d, 2–(3-hydroxy-4-methoxybenzyl)-5,6,7-trimethoxy-2,3-dihydro-1H-inden-1-one], the IC50 in the experiment with K562 cell line is 0.774 ± 0.051 µM; with H22, 1.13 ± 0.058 µM; with A549, 2.95 ± 0.154 µM; in the experiment on Hela it was 3.41 ± 0.186 µM; with normal cell line HFL-1 it was 6.96 ± 0.843 µM. In the experiment on K562 cell line, the inhibition at 0.1 µM came out at 39%. The inhibition at 1 µM with K562 cell line was determined as 63%.
